Source: publication PMC6560633 (Journal of the American Chemical Society, 2018)
Read-outs that look alike come from different tables or passages of the source.

Assays:
[1] = Ligand protonation constants by pH-potentiometric titration; assay type: physicochemical; conditions: for log Ka1 / log Ka2 / log Ka3 / log Ka4: 25 °C, I = 0.1 M KCl; for existence of fully deprotonated ligand in solution: speciation
In short: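 Protonation constants came from pH-potentiometric titration at 25 °C in 0.1 M KCl. The fraction of each protonated or deprotonated ligand species in solution was calculated from the fitted constants using species distribution diagrams. Overall ligand basicity was taken as the sum of the log Ka values.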

[2] = Stability constants of Ca^2+ complexes by pH-potentiometry; assay type: binding; conditions: I = 0.1 M KCl; for log KCaL / pCa / log KCaHL: 25 °C; for log KʹCa (conditional stability constant): pH 7.4, 25 °C; for pCa: −log [M^2+]free, [M^2+] = 10^−6 M, [L] = 10^−5 M, pH 7.4; for log KCaHL: protonation constant of the Ca^2+ complex
[3] = Stability constants of Sr^2+ complexes by pH-potentiometry; assay type: binding; conditions: I = 0.1 M KCl; for log KʹSr (conditional stability constant): pH 7.4, 25 °C; for pSr: −log [M^2+]free, [M^2+] = 10^−6 M, [L] = 10^−5 M, pH 7.4
[4] = Stability constants of Ba^2+ complexes by pH-potentiometry; assay type: binding; conditions: for log KBaL / major species present in solution of Ba^2+ and ligand / log KBaH2L / log KBaHL / pBa: 25 °C; for log KBaL / log KʹBa (conditional stability constant) / major species present in solution of Ba^2+ and ligand / log KBaH2L / log KBaHL / pBa: I = 0.1 M KCl; for selectivity for Ba^2+ over Ca^2+ (ratio of pM values) / selectivity for Ba^2+ over Sr^2+ (ratio of pM values) / major species present in solution of Ba^2+ and ligand / pBa: pH 7.4; for log KʹBa (conditional stability constant): pH 7.4, 25 °C; for major species present in solution of Ba^2+ and ligand: [Ba^2+]tot = [L]tot = 1.0 mM; for log KBaH2L / log KBaHL: protonation constant of the Ba^2+ complex; for pBa: −log [M^2+]free, [M^2+] = 10^−6 M, [L] = 10^−5 M
[5] = Dissolution of BaSO4 suspension by ligand, GFAAS
In short: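 BaSO4 was formed in pH 8 NaHCO3 from Ba(NO3)2 (4.53 mM) and excess Na2SO4 (13.48 mM), then ligand (5 mM) was added at RT. Dissolved barium was measured by GFAAS after 10, 20 and 30 min. A second series used pH 11 […] buffer and was sampled at 5 and 30 min. Results are reported as percent of BaSO4 dissolved.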

[6] = Dissolution of crude barite ore in columns, ligand efficiency by GFAAS; conditions: barite 3 g, soak 1 h
[7] = I = 0.1 M KCl, cited from earlier work
[8] = cited from earlier work; for log KCaHL: protonation constant of the Ca^2+ complex
[9] = cited from earlier work; for log KSrHL: protonation constant of the Sr^2+ complex
[10] = Kinetic inertness: La^3+ transmetalation challenge of Ba–L complexes, UV-vis; assay type: physicochemical; conditions: 1000 equiv of La^3+, RT, pH 7.3
[11] = Stability of Ba^2+ complexes in the presence of hydroxyapatite, GFAAS; assay type: physicochemical; conditions: HAP suspension, pH 7.6 buffer, after 20 h; 1.1 equiv L, 1.0 equiv Ba^2+
[12] = cited from earlier work
[13] = protonation constant of the Sr^2+ complex, 25 °C
[14] = pH 8 NaHCO3, RT, ligand 5 mM, 30 min
[15] = I = 0.1 M KNO3, bracketed value

## O=C(O)c1cccc(CN2CCOCCOCCN(Cc3cccc(C(=O)O)n3)CCOCCOCC2)n1 [macropa]
[1]
  overall basicity (sum of log Ka values): 19.99
  log Ka1: 7.41
  log Ka2: 6.899
  log Ka3: 3.23(1)
  log Ka4: 2.45(5)
[1]; listed as macropa^2−
  log Ka1: 7.41(1)
  log Ka2: 6.899(3)
[1]; pH 7.4
  fraction of ligand fully deprotonated (L^2–): 43%
[2]
  log KCaL: 5.79(1)
  log KʹCa (conditional stability constant): 5.42
  pCa: 6.54
[3]; 25 °C
  log KSrL: 9.442(4)
  pSr: 10.02
[3]
  log KʹSr (conditional stability constant): 9.07
[3]; [13]
  log KSrHL: 3.35(8)
[4]
  log KBaL: 11.11(4)
  selectivity for Ba^2+ over Ca^2+ (ratio of pM values): 1.79 fold
  selectivity for Ba^2+ over Sr^2+ (ratio of pM values): 1.17 fold
  log KʹBa (conditional stability constant): 10.74
  major species present in solution of Ba^2+ and ligand: ML species
  log KBaH2L: 2.49(7)
  log KBaHL: 3.76(2)
  pBa: 11.69
[4]; pH 4.0
  Ba^2+ bound by ligand: 90%
[4]; pH 5.1
  Ba^2+ complexed by ligand: 99%
[5]; pH 8 NaHCO3, RT, ligand 5 mM, 10 min
  BaSO4 dissolved: 78%
[5]; [14]
  BaSO4 dissolved: complete dissolution
[5]; pH 11 NaCO3 buffer, 5 min
  BaSO4 dissolved: > 95%
[6]; pH 8, ~48 mM ligand
  ligand efficiency (percent of ligand saturated with Ba^2+): 40%
[6]; pH 11, ~48 mM ligand
  ligand efficiency (percent of ligand saturated with Ba^2+): 40%
[7]; parenthetic value
  log Ka1: 7.41
  log Ka2: 6.85
  log Ka3: 3.32
  log Ka4: 2.36
  log Ka5: (1.69)
[8]; [15]
  log KCaL: 5.25
[9]; [15]
  log KSrL: 9.57

## O=C([O-])c1cccc(CN2CCOCCOCCN(Cc3cccc(C(=O)[O-])n3)CCOCCOCC2)n1.[Ba+2] [Ba–macropa]
[10]
  half-life (t½) of substitution of Ba^2+ with La^3+: 5.45 ± 0.20 min
[11]
  Ba^2+ retained in the liquid phase (intact complex): 82%

## O=S(=O)(O)c1ccc(O)c2nc(CN3CCOCCOCCN(Cc4ccc5c(S(=O)(=O)O)ccc(O)c5n4)CCOCCOCC3)ccc12 [macroquin–SO3]
[1]
  overall basicity (sum of log Ka values): 32.14
  log Ka1: 9.34
  log Ka2: 9.43
  log Ka3: 6.75
  log Ka4: 6.62
  existence of fully deprotonated ligand in solution: do not exist in solution below pH 8
[1]; listed as macroquin–SO3^4−
  log Ka1: 9.34(4)
  log Ka2: 9.43(1)
  log Ka3: 6.75(4)
  log Ka4: 6.62(4)
[1]; pH 7.4
  fraction of ligand as H2L^2–: 78%
[2]
  log KCaL: 6.04(8)
  log KʹCa (conditional stability constant): 3.19
  log KCaHL: 8.60(4)
  pCa: 6.01
[3]; 25 °C
  log KSrL: 8.62(2)
  pSr: 6.70
[3]
  log KʹSr (conditional stability constant): 5.64
[3]; [13]
  log KSrH2L: 6.920(3)
  log KSrHL: 8.34(4)
[4]
  log KBaL: 10.44(6)
  log KʹBa (conditional stability constant): 8.76
  major species present in solution of Ba^2+ and ligand: MH2L species
  log KBaH2L: 7.80(2)
  log KBaHL: 9.24(7)
  pBa: 9.72

## O=C(O)CN1CCN(CC(=O)O)CCN(CC(=O)O)CCN(CC(=O)O)CC1 [DOTA, reference compound]
[2]
  log KʹCa (conditional stability constant): 10.34
  pCa: 11.29
[3]
  log KʹSr (conditional stability constant): 8.35
[3]; 25 °C
  pSr: 9.30
[4]
  selectivity for Ba^2+ over Ca^2+ (ratio of pM values): < 1 fold
  selectivity for Ba^2+ over Sr^2+ (ratio of pM values): < 1 fold
  log KʹBa (conditional stability constant): 5.72
  pBa: 6.76
[5]; [14]
  BaSO4 dissolved: 40%
[5]; pH 11 NaCO3 buffer, 30 min
  BaSO4 dissolved: 75%
[7]
  log Ka1: 11.14
  log Ka2: 9.69
  log Ka3: 4.85
  log Ka4: 3.95
[8]; I = 0.1 M KCl
  log KCaHL: 3.60
[9]; I = 0.1 M KCl
  log KSrHL: 4.52
[12]; I = 0.1 M KCl
  log KBaL: 11.75

## O=C(O)c1cccc(CN2CCOCCOCCN(Cc3ccc4cccc(O)c4n3)CCOCCOCC2)n1 [macropaquin]
[1]
  overall basicity (sum of log Ka values): 27.69
  log Ka1: 10.33
  log Ka2: 7.15
  log Ka3: 6.97
  log Ka4: 3.24(4)
  existence of fully deprotonated ligand in solution: do not exist in solution below pH 8
[1]; listed as macropaquin^2−
  log Ka1: 10.33(4)
  log Ka2: 7.15(3)
  log Ka3: 6.97(2)
[1]; pH 7.4
  fraction of ligand as monoprotonated species HL^–: 56%
[2]
  log KCaL: 5.90(4)
  log KʹCa (conditional stability constant): 3.94
  log KCaHL: 8.59(2)
  pCa: 6.04
[3]; 25 °C
  log KSrL: 9.19(5)
  pSr: 8.50
[3]
  log KʹSr (conditional stability constant): 7.54
[3]; [13]
  log KSrHL: 8.92(2)
[4]
  log KBaL: 10.87(2)
  log KʹBa (conditional stability constant): 10.05
  major species present in solution of Ba^2+ and ligand: MHL species
  log KBaH2L: 3.28(2)
  log KBaHL: 9.76(2)
  pBa: 11.01
[5]; [14]
  BaSO4 dissolved: 95%

## O=C(O)CN(CCN(CC(=O)O)CC(=O)O)CCN(CC(=O)O)CC(=O)O [DTPA, reference compound]
[2]
  log KʹCa (conditional stability constant): 7.63
  pCa: 8.59
[3]
  log KʹSr (conditional stability constant): 5.53
[3]; 25 °C
  pSr: 6.61
[4]
  selectivity for Ba^2+ over Ca^2+ (ratio of pM values): < 1 fold
  selectivity for Ba^2+ over Sr^2+ (ratio of pM values): < 1 fold
  log KʹBa (conditional stability constant): 4.63
  pBa: 6.15
[5]; [14]
  BaSO4 dissolved: 40%
[5]; pH 11 NaCO3 buffer, 5 min
  BaSO4 dissolved: nearly all
[6]; pH 8, ~48 mM ligand
  ligand efficiency (percent of ligand saturated with Ba^2+): 2%
[6]; pH 11, ~48 mM ligand
  ligand efficiency (percent of ligand saturated with Ba^2+): 17%
[7]
  log Ka1: 10.34
  log Ka2: 8.59
  log Ka3: 4.25
  log Ka4: 2.71
  log Ka5: 2.18
[8]; I = 0.1 M KCl
  log KCaL: 11.77
[8]
  log KCaHL: 6.10
[9]
  log KSrL: 9.68
  log KSrHL: 5.4
[12]
  log KBaL: 8.78
[12]; protonation constant of the Ba^2+ complex
  log KBaHL: 5.34
